Activity calls are given as the source filed them. The rule behind the calls is not given here.
Experiments:
Sindbis virus = assay: Antiviral activity against Sindbis virus; format: functional, organism-based
[1] = tested on: Vesicular stomatitis virus; assay: Antiviral activity against Vesicular stomatitis virus; format: functional, organism-based
Procedure, shortened: (§1)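 Confluent cell monolayers (HEL, Vero, HeLa or MDCK) in 96-well plates were infected with 100 CCID50 of virus in the presence of varying compound concentrations. Cytopathicity was scored once it reached completion in untreated infected controls.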

[2] = Cytotoxicity against human cytomegalovirus infected HEL cells assessed as alteration of cell morphology incubated for 3 days by microscopy; format: cell-based; conditions: HEL cells infected with human cytomegalovirus
Procedure, shortened: (§2)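 Cytotoxicity was given as the minimum cytotoxic concentration (MCC): the compound concentration causing a microscopically detectable change in HEL cell morphology.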

Influenza A virus H3N2 = assay: Antiviral activity against Influenza A virus H3N2; format: functional, organism-based; procedure, shortened: as §1
Feline coronavirus = assay: Antiviral activity against Feline coronavirus; format: functional, organism-based
Human alphaherpesvirus 1 = assay: Antiviral activity against HSV1 KOS; format: functional, organism-based
Procedure, shortened: (§3)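 Confluent cell monolayers in 96-well plates were inoculated with 100 CCID50 of virus together with varying compound concentrations. Cytopathicity was scored once it reached completion in untreated infected controls.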

[3] = tested on: Human herpesvirus 2 strain G; assay: Antiviral activity against HSV2 G Lyons; format: functional, organism-based
Vaccinia virus = assay: Antiviral activity against Vaccinia virus Lederle; format: functional, organism-based; conditions: Orthopoxvirus vaccinia; procedure, shortened: as §1
Human betaherpesvirus 5 [4] = assay: Antiviral activity against human cytomegalovirus Davis infected in HEL cells assessed as reduction in viral plaque formation; format: functional, organism-based; conditions: Human betaherpesvirus 5, Davis
Procedure, shortened: (§4)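 Confluent HEL fibroblasts were infected with 100 PFU of HCMV in the presence of varying compound concentrations. Plaques were counted once plaque formation was complete in untreated infected controls.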

[5] = tested on: Human immunodeficiency virus 1; assay: Antiviral activity against HIV1 3B infected in human CEM cells assessed as reduction in virus- induced cytopathicity incubated for 4 to 5 days by microscopy based virus syncytium formation assay; format: functional, organism-based; conditions: CCRF-CEM
Procedure, shortened: (§5)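 CEM cells at ~3 × 10^5 cells/mL, infected with 100 CCID50 of HIV per mL in the presence of compound dilutions. Incubated 4–5 days at 37 °C in humidified CO2. Syncytium (giant cell) formation scored by microscopy.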

[6] = tested on: Human immunodeficiency virus 2; assay: Antiviral activity against HIV2 ROD infected in human CEM cells assessed as reduction in virus- induced cytopathicity incubated for 4 to 5 days by microscopy based virus syncytium formation assay; format: functional, organism-based; conditions: ISOLATE ROD, CCRF-CEM; procedure, shortened: as §5
Human respirovirus 3 = assay: Antiviral activity against Parainfluenza 3 virus; format: functional, organism-based
[7] = Cytotoxicity against Varicella zoster virus infected HEL cells assessed as alteration of cell morphology incubated for 3 days by microscopy; format: cell-based; conditions: human, HEL cells infected with Varicella zoster virus; procedure, shortened: as §2
Influenza A virus = assay: Antiviral activity against Influenza A virus H1N1; format: functional, organism-based; procedure, shortened: as §1
HEL = assay: Cytotoxicity against human cytomegalovirus infected HEL cells assessed as cell growth inhibition incubated for 3 days by coulter counter method; format: cell-based; conditions: 72 h
Procedure, shortened: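 HEL cells were seeded at 5 × 10^3 cells/well and left to adhere and proliferate for 24 h, then compound-containing medium was added. After 3 days at 37 °C, cells were counted with a Coulter counter.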

Human betaherpesvirus 5 [8] = assay: Antiviral activity against human cytomegalovirus AD169 infected in HEL cells assessed as reduction in viral plaque formation; format: functional, organism-based; conditions: Human betaherpesvirus 5, AD169, HEL; procedure, shortened: as §4
Coxsackievirus B4 = assay: Antiviral activity against Human coxsackievirus B4; format: functional, organism-based
Punta Toro virus = assay: Antiviral activity against Punta Toro virus; format: functional, organism-based
Influenza B virus = assay: Antiviral activity against Influenza B virus; format: functional, organism-based; procedure, shortened: as §1
[9] = tested on: Mammalian orthoreovirus 1; assay: Antiviral activity against Reovirus 1; format: functional
Human alphaherpesvirus 2 = assay: Antiviral activity against HSV2 Lyons; format: functional, organism-based; procedure, shortened: as §3

SMILES | inhibition (Sindbis virus) | inhibition [1] | MCC at 72 h [2] [µM] | inhibition (Influenza A virus H3N2) | inhibition (Feline coronavirus) | inhibition (Human alphaherpesvirus 1) | inhibition [3] | inhibition (Vaccinia virus) | EC50 (Human betaherpesvirus 5 [4]) [nM] | inhibition [5] | inhibition [6] | inhibition (Human respirovirus 3) | MCC at 72 h [7] [µM] | inhibition (Influenza A virus) | CC50 (HEL) [µM] | EC50 (Human betaherpesvirus 5 [8]) [nM] | inhibition (Coxsackievirus B4) | inhibition (Punta Toro virus) | inhibition (Influenza B virus) | inhibition [9] | also measured
O=C(Cn1c(=O)ccn(CCCCOCc2ccc(Br)cc2)c1=O)Nc1ccc(Oc2ccccc2)cc1 | inactive | inactive | ≥ 4 | inactive | inactive | inactive | inactive | inactive | ≥ 1200 | inactive | inactive | inactive | > 100 | inactive | 4.8 | 1800 | inactive | inactive | inactive | inactive | inhibition (Human alphaherpesvirus 2): inactive
O=C(Cn1c(=O)ccn(Cc2ccc(Oc3ccc(Br)cc3)cc2)c1=O)Nc1ccc(Oc2ccccc2)cc1 | inactive | inactive | 4 | inactive | inactive | inactive | inactive | inactive | > 800 | inactive | inactive | inactive | 20 | inactive |  | > 800 | inactive | inactive | inactive | inactive | inhibition (Human alphaherpesvirus 2): inactive
O=C(Cn1c(=O)ccn(CCCCCOc2ccccc2)c1=O)Nc1ccc(Oc2ccccc2)cc1 | inactive | inactive | ≥ 20 | inactive | inactive | inactive | inactive | inactive | 4000 | inactive | inactive | inactive | > 100 | inactive | 5.4 | 3600 | inactive | inactive | inactive | inactive | inhibition (Human alphaherpesvirus 2): inactive
Nc1ccn(C[C@@H](CO)OCP(=O)(O)O)c(=O)n1 [CIDOFOVIR] |  |  | > 300 |  |  |  |  |  | 840 |  |  |  |  |  | ≥ 208 |  |  |  |  |  | 
O=C(Cn1c(=O)ccn(CCCCCOc2ccc(Br)cc2)c1=O)Nc1ccc(C(=O)c2ccccc2)cc1 | inactive | inactive | ≥ 20 | inactive | inactive | inactive | inactive | inactive | 1640 | inactive | inactive | inactive | > 100 | inactive | 5.8 | 1790 | inactive | inactive | inactive | inactive | inhibition (Human alphaherpesvirus 2): inactive
O=C(Cn1c(=O)ccn(CCCCCOc2ccc(Br)cc2)c1=O)Nc1ccc(Cc2ccccc2)cc1 | inactive | inactive | 4 | inactive | inactive | inactive | inactive | inactive | 570 | inactive | inactive | inactive | ≥ 4 | inactive | 8.7 | 440 | inactive | inactive | inactive | inactive | inhibition (Human alphaherpesvirus 2): inactive

Source: ChEMBL document CHEMBL3621200, “Toward the discovery of dual HCMV-VZV inhibitors: Synthesis, structure activity relationship analysis, and cytotoxicity studies of long chained 2-uracil-3-yl-N-(4-phenoxyphenyl)acetamides” (Bioorg Med Chem, 2015)
